MrgX1 ag: activates human MrgX1 receptor signaling; Q96LB2; MrgX1-HEK293 cells, Fluo-4 calcium fluorescence, agonist mode; active compounds read high; B-score at 10 µM; 310,000 compounds, 0.44% hits; AID 588627;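 active = calcium response B-score plate-corrected fluorescence ratio at least 3 library SD, with starting fluorescence B-score inside 5 SD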
Target sequence (Q96LB2 whole entry, looked up): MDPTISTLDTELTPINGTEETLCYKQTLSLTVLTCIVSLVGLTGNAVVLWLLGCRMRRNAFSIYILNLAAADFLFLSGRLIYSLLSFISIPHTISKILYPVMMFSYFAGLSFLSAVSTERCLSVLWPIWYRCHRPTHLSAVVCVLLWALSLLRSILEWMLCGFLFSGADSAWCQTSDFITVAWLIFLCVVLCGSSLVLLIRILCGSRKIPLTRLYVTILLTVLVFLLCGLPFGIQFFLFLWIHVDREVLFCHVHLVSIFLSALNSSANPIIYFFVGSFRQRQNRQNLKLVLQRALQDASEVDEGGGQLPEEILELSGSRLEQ
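System: HEK293 cells stably expressing human MrgX1 receptor; Dosing: test compound in the initial addition of three; Schedule: overnight plating, then 30 min 37 °C plus 30 min room-temperature dye loading; Detection: kinetic calcium dye fluorescence, Fluo-4 NW; Controls: per-plate positive and negative controls for Z′ factor.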
MrgX1 antagonist: blocks BAM8-22 activation of human MrgX1 receptor. Q96LB2. MRGX1-HEK293 calcium flux, Fluo-4, BAM8-22 antagonism; active compounds read low. B-score at 10 µM. 310,000 compounds, 1.3% hits. AID 588676;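 active = calcium-response B-score plate-corrected more than 3 library SD below zero, starting fluorescence within 5 deviations, no agonist response on first addition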;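 note: peak minus trough fluorescence over baseline after final BAM8-22 challenge near maximal dose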
RGS4 inh: human RGS4 inhibition; P49798; 310,000 compounds, 0.45% hits; B-score at 10 µM; HEK293 M3R/RGS4 inducible, Fluo-4 calcium flux; active compounds read high; triggered by carbachol at its EC20;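 active = B-score, a plate-corrected calcium signal, over three deviations above library mean, with baseline fluorescence within five deviations of library mean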;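 note: RGS4 expression induced by doxycycline in cells with stable M3 receptor; B-score is computed from the integrated fluorescence ratio over baseline after carbachol; higher B-score means a larger calcium signal and so more RGS4 inhibition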
MrgX1 PAM: allosterically activates human MrgX1 receptor signaling | Q96LB2 | MrgX1-HEK293, Fluo-4 calcium flux, FDSS; active compounds read high | B-score at 10 µM | 310,000 compounds, 0.63% hits;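 active = plate-corrected calcium response at least 3 library SD above typical, normal starting fluorescence, not activating the receptor alone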;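 note: compound read alongside a low EC10 to EC30 dose of BAM8-22 agonist; peak minus trough fluorescence over baseline measured at the second addition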
RGS4 pot: potentiators or activators of RGS4. HEK293 M3R/inducible RGS4, carbachol calcium flux Fluo4; active compounds read low. B-score at 10 µM. 310,000 compounds, 0.92% hits. AID 463111;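 active = B-score of the integrated calcium signal more than 4 SD below the library mean, with starting fluorescence not abnormally high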;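 note: negative B-score means reduced calcium response which marks RGS4 activation or potentiation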
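System – HEK293 FlpIn-TREx cells, stable M3R, doxycycline-inducible RGS4 · Reagent – ECmax carbachol challenge · Times – compound preincubation 20 min at room temperature before agonist · Technique – Fluo4 fluorescence kinetic imaging of calcium · Measure – B score of integrated Fluo4 ratio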
An asterisk follows results filed as active. The list is not random: actives were taken first. Their share in the collection is about 3.5%.

What do the screens show for `Cc1ccc(C)c(NC(=O)c2ccccc2O)c1`?
MrgX1 ag: inactive; MrgX1 antagonist: inactive; RGS4 inh: inactive; MrgX1 PAM: inactive; RGS4 pot: inactive

How did N#C/C(=N\Nc1ccc(S(=O)(=O)N2CCc3ccccc32)cc1)C(N)=S do in these assays?
MrgX1 ag: inactive; MrgX1 antagonist: inactive; RGS4 inh: inactive; MrgX1 PAM: inactive; RGS4 pot: inactive

What do the screens show for `COc1ccc(-c2nnc(SCC(=O)c3ccc(C)o3)o2)cc1`?
RGS4 inh: inactive; RGS4 pot: inactive

How did CCc1ccc2c(c1)C(=O)C[C@]1(CCC[C@H](C)C1)O2 do in these assays?
MrgX1 ag: inactive; MrgX1 antagonist: inactive; RGS4 inh: inactive; MrgX1 PAM: inactive; RGS4 pot: inactive

What do the screens show for `O=C(Nc1cc(C(F)(F)F)cc(C(F)(F)F)c1)Nc1cnn(-c2ccc([N+](=O)[O-])cc2)c1C(F)(F)F`?
MrgX1 ag: inactive; MrgX1 antagonist: -7*; RGS4 inh: inactive; MrgX1 PAM: inactive; RGS4 pot: inactive

Results for COc1ccc(/C=N/NC(=O)CC(=O)NC2CCCCC2)cc1 ?
MrgX1 ag: inactive; MrgX1 antagonist: inactive; RGS4 inh: inactive; MrgX1 PAM: inactive; RGS4 pot: inactive

Results for COc1ccc(N2CCN(C(=O)c3ccc(CNS(=O)(=O)c4cc(C)ccc4C)cc3)CC2)cc1 ?
MrgX1 ag: inactive; MrgX1 antagonist: inactive; RGS4 inh: inactive; MrgX1 PAM: inactive; RGS4 pot: inactive

How did COC(=O)c1cc2occc2n1Cc1nc(-c2ccc(Cl)cc2)oc1C do in these assays?
MrgX1 ag: inactive; MrgX1 antagonist: inactive; RGS4 inh: inactive; MrgX1 PAM: inactive; RGS4 pot: -7.2*

Results for COc1ccc(OC)c(/C=C2/Sc3ccccc3C2=O)c1 ?
MrgX1 ag: inactive; MrgX1 antagonist: inactive; RGS4 inh: inactive; MrgX1 PAM: 8.7*; RGS4 pot: inactive

Results for CC1CCCCN1S(=O)(=O)c1ccc(C(=O)Nc2nnc(-c3ccncc3)o2)cc1 (centres undefined) ?
MrgX1 ag: inactive; MrgX1 antagonist: inactive; RGS4 inh: inactive; MrgX1 PAM: inactive; RGS4 pot: inactive

What do the screens show for `O=C(CS(=O)(=O)c1ccc(Cl)cc1)Nc1nnc(-c2cccs2)o1`?
MrgX1 ag: inactive; MrgX1 antagonist: inactive; RGS4 inh: inactive; MrgX1 PAM: inactive; RGS4 pot: inactive

How did Cc1ccc(C)c(-c2cc(C(=O)Nc3cccnc3)c3ccccc3n2)c1 do in these assays?
MrgX1 ag: inactive; MrgX1 antagonist: inactive; RGS4 inh: inactive; MrgX1 PAM: inactive; RGS4 pot: -7.6*

Results for COc1ccc(C[C@H]2CN3C(=NC[C@H]3Cc3ccccc3)N2CCNC(=O)c2ccc(C)c(Br)c2)cc1 ?
MrgX1 ag: inactive; MrgX1 antagonist: -5.1*; RGS4 inh: inactive; MrgX1 PAM: inactive; RGS4 pot: inactive

Results for CCN1CCN(S(=O)(=O)c2ccc(OC)cc2)CC1 ?
MrgX1 ag: inactive; MrgX1 antagonist: inactive; RGS4 inh: inactive; MrgX1 PAM: inactive; RGS4 pot: inactive

What do the screens show for `Cc1cccc[n+]1C1C(c2ccccc2)C(C#N)=C(C(=C=[N-])C#N)NC1(O)C1CC1` (centres undefined)?
MrgX1 ag: 43*; MrgX1 antagonist: inactive; RGS4 inh: inactive; MrgX1 PAM: inactive; RGS4 pot: inactive

How did COc1ccc(S(=O)(=O)N2CCOC2CNC(=O)C(=O)NCC(C)C)cc1OC (centres undefined) do in these assays?
MrgX1 ag: inactive; MrgX1 antagonist: inactive; RGS4 inh: inactive; MrgX1 PAM: inactive; RGS4 pot: inactive

Results for CCOC(=O)Cc1csc(N/C(=N/S(=O)(=O)c2cc(Br)ccc2OCC)c2ccccc2)n1 ?
MrgX1 ag: inactive; MrgX1 antagonist: inactive; RGS4 inh: inactive; MrgX1 PAM: inactive; RGS4 pot: inactive

How did CC1(C)Cn2c(nc(=O)c3c2NCN(CCc2ccccc2)C3)S1 do in these assays?
MrgX1 ag: inactive; MrgX1 antagonist: inactive; RGS4 inh: inactive; MrgX1 PAM: inactive; RGS4 pot: inactive

Assay outcomes deposited in PubChem BioAssay by Johns Hopkins Ion Channel Center.
